Assay results taken from ChEMBL document CHEMBL1157383, “Antiproliferative oleanane saponins from Meryta denhamii” (J Nat Prod, 2008).

Assays:
[1] = system: J774.A1; test: Antiproliferative activity against mouse J774.A1 cells after 72 hrs by MTT conversion assay; assay type: cell-based; settings: J774.A1, 72 h
In short: (§1)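 Cells (3.4 × 10^4) plated in 96-well plates and left to adhere 2 h at 37 °C, 5% CO2/95% air; medium replaced, 1:4 serial dilutions of compound added, incubated 72 h. Viability by MTT conversion, OD read at 620 nm; % dead cells = 100 − (OD treated/OD control) × 100. 6-mercaptopurine serial dilutions run in some experiments.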

[2] = system: WEHI-164; test: Antiproliferative activity against mouse WEHI164 cells after 72 hrs by MTT conversion assay; assay type: functional, cell-based; settings: WEHI-164, 72 h; in short: as §1
[3] = system: HEK293; test: Antiproliferative activity against human HEK293 cells after 72 hrs by MTT conversion assay; assay type: cell-based; settings: HEK293, 72 h; in short: as §1

| SMILES | IC50 [1] [µM] | IC50 [2] [µM] | IC50 [3] [µM] |
| --- | --- | --- | --- |
| C[C@@H]1O[C@@H](O[C@H]2[C@H](O)[C@@H](O)[C@H](OC[C@H]3O[C@@H](OC(=O)[C@]45CCC(C)(C)C[C@H]4C4=CC[C@@H]6[C@@]7(C)CC[C@H](O[C@@H]8O[C@H](C(=O)O)[C@@H](O)[C@H](O)[C@H]8O[C@@H]8O[C@H](CO)[C@@H](O)[C@H](O)[C@H]8O)C(C)(C)[C@@H]7CC[C@@]6(C)[C@]4(C)CC5)[C@H](O)[C@@H](O)[C@@H]3O)O[C@@H]2CO)[C@H](O)[C@H](O)[C@H]1O | 6.9 |  |  |
| CC1(C)CC[C@]2(C(=O)O[C@@H]3O[C@H](CO)[C@@H](O)[C@H](O)[C@H]3O)CC[C@]3(C)C(=CC[C@@H]4[C@@]5(C)CC[C@H](O[C@H]6OC[C@H](O)[C@H](O[C@@H]7O[C@H](CO)[C@@H](O)[C@H](O)[C@H]7O)[C@H]6O)C(C)(C)[C@@H]5CC[C@]43C)[C@@H]2C1 | 3.9 | 4.6 |  |
| C[C@@H]1O[C@@H](O[C@H]2[C@H](O)[C@@H](O)[C@H](OC[C@H]3O[C@@H](OC(=O)[C@]45CCC(C)(C)C[C@H]4C4=CC[C@@H]6[C@@]7(C)CC[C@H](O[C@H]8OC[C@H](O)[C@H](O)[C@H]8O)C(C)(C)[C@@H]7CC[C@@]6(C)[C@]4(C)CC5)[C@H](O)[C@@H](O)[C@@H]3O)O[C@@H]2CO)[C@H](O)[C@H](O)[C@H]1O | 2.5 | 3.4 |  |
| C[C@@H]1O[C@@H](O[C@H]2[C@H](O)[C@@H](O)[C@H](O[C@@H]3[C@@H](O)[C@H](OC[C@H]4O[C@@H](OC(=O)[C@]56CCC(C)(C)C[C@H]5C5=CC[C@@H]7[C@@]8(C)CC[C@H](O[C@H]9OC[C@H](O)[C@H](O[C@@H]%10O[C@H](CO)[C@@H](O[C@@H]%11O[C@H](CO)[C@@H](O)[C@H](O)[C@H]%11O)[C@H](O)[C@H]%10O)[C@H]9O)C(C)(C)[C@@H]8CC[C@@]7(C)[C@]5(C)CC6)[C@H](O)[C@@H](O)[C@@H]4O)O[C@H](CO)[C@H]3O)O[C@@H]2CO)[C@H](O)[C@H](O)[C@H]1O | 9 |  |  |
| C[C@@H]1O[C@@H](O[C@H]2[C@H](O)[C@@H](O)[C@H](OC[C@H]3O[C@@H](OC(=O)[C@]45CCC(C)(C)C[C@H]4C4=CC[C@@H]6[C@@]7(C)CC[C@H](O[C@H]8OC[C@H](O)[C@H](O[C@@H]9O[C@H](CO)[C@@H](O[C@@H]%10O[C@H](CO)[C@@H](O)[C@H](O)[C@H]%10O)[C@H](O)[C@H]9O)[C@H]8O)C(C)(C)[C@@H]7CC[C@@]6(C)[C@]4(C)CC5)[C@H](O)[C@@H](O)[C@@H]3O)O[C@@H]2CO)[C@H](O)[C@H](O)[C@H]1O | 3 |  |  |
| C[C@@H]1O[C@@H](O[C@H]2[C@H](O)[C@@H](O)[C@H](O[C@@H]3[C@@H](O)[C@H](OC[C@H]4O[C@@H](OC(=O)[C@]56CCC(C)(C)C[C@H]5C5=CC[C@@H]7[C@@]8(C)CC[C@H](O[C@H]9OC[C@H](O)[C@H](O[C@@H]%10O[C@H](CO)[C@@H](O[C@@H]%11O[C@H](CO)[C@@H](O)[C@H](O)[C@H]%11O)[C@H](O)[C@H]%10O)[C@H]9O)C(C)(C)[C@@H]8CC[C@@]7(C)[C@]5(C)C[C@H]6O)[C@H](O)[C@@H](O)[C@@H]4O)O[C@H](CO)[C@H]3O)O[C@@H]2CO)[C@H](O)[C@H](O)[C@H]1O | 0.32 | 1.7 | 1.3 |
| C[C@@H]1O[C@@H](O[C@H]2[C@H](O)[C@@H](O)[C@H](OC[C@H]3O[C@@H](OC(=O)[C@]45CCC(C)(C)C[C@H]4C4=CC[C@@H]6[C@@]7(C)CC[C@H](O[C@H]8OC[C@H](O)[C@H](O[C@@H]9O[C@H](CO)[C@@H](O)[C@H](O)[C@H]9O)[C@H]8O)C(C)(C)[C@@H]7CC[C@@]6(C)[C@]4(C)CC5)[C@H](O)[C@@H](O)[C@@H]3O)O[C@@H]2CO)[C@H](O)[C@H](O)[C@H]1O | 3.6 | 7 |  |
| CC1(C)CC[C@]2(C(=O)O[C@@H]3O[C@H](CO)[C@@H](O)[C@H](O)[C@H]3O)[C@H](O)C[C@]3(C)C(=CC[C@@H]4[C@@]5(C)CC[C@H](O[C@@H]6O[C@H](C(=O)O)[C@@H](O)[C@H](O)[C@H]6O[C@@H]6O[C@H](CO)[C@@H](O)[C@H](O)[C@H]6O)C(C)(C)[C@@H]5CC[C@]43C)[C@@H]2C1 | 0.19 | 0.34 | 0.23 |
